Experimental data reported in ChEMBL document CHEMBL4266029, “Zampanolides B-E from the Marine Sponge Cacospongia mycofijiensis: Potent Cytotoxic Macrolides with Microtubule-Stabilizing Activity” (J Nat Prod, 2018).
The source made the active and inactive calls. The calls are words filed in the database; no cut-off is given here.

Key:
HL-60 [1] = assay: Cell cycle arrest in human HL60 cells assessed as accumulation at G1 phase at 1 uM after 18 hrs by propidium iodide staining based flow cytometry (reference value: 51%); type: functional
How it was run: (§1)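 HL-60 cells seeded at 1 × 10^5 cells/well, exposed to 1 μM compound for 18 h at 37 °C. Stained 30 min in the dark with propidium iodide (0.05 mg/mL in 0.1% sodium citrate, 0.1% Triton X-100, 100 μg/mL RNase), then DNA content read by flow cytometry. Reported as % cells in each phase; n = 2 replicates from a single experiment.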

HL-60 [2] = assay: Cell cycle arrest in human HL60 cells assessed as accumulation at S phase at 1 uM after 18 hrs by propidium iodide staining based flow cytometry (reference value: 27%); type: functional; how it was run: as §1
HL-60 [3] = assay: Cell cycle arrest in human HL60 cells assessed as accumulation at G2/M phase at 1 uM after 18 hrs by propidium iodide staining based flow cytometry (reference value: 22%); type: functional; how it was run: as §1
HL-60 [4] = assay: Antiproliferative activity against human HL60 cells after 72 hrs by MTT assay; type: functional, cell-based; details: HL-60, 72 h
How it was run: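 HL-60 cells seeded at 1 × 10^4 cells/well, exposed to 2-fold serial dilutions with paclitaxel as positive control, 72 h at 37 °C. MTT (5 mg/mL in PBS) added for 2 h at 37 °C. Formazan dissolved overnight at 37 °C in 10% SDS/45% dimethylformamide, absorbance read at 570 nm. n = 3 independent experiments, two technical replicates each.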

Sus scrofa [5] = organism: Sus scrofa; assay: Induction of porcine tubulin polymerization assessed as microtubule stabilization at 27 uM measured at 1 min interval over 100 mins
How it was run: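 Fluorescence-based in vitro assay with purified porcine brain tubulin, run without microtubule-associated proteins and with glycerol omitted from the polymerization buffer. Compound at 27 μM final, with tubulin buffer added just before reading. Kinetic read at 37 °C, λex 360/λem 450 nm, every 1 min for 100 min. n = 3 replicates from a single preparation.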

Sus scrofa [6] = organism: Sus scrofa; assay: Induction of porcine tubulin polymerization assessed as microtubule stabilization at 2.8 uM measured at 1 min interval over 100 mins
How it was run: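 Fluorescence-based assay with purified porcine brain tubulin, no microtubule-associated proteins, glycerol omitted from polymerization buffer. Compound at 2.8 μM final, paclitaxel 2.8 μM as positive control, vehicle control. Tubulin buffer added immediately before reading. Kinetic read at 37 °C, λex 360/λem 450 nm, every 1 min for 100 min. n = 3 replicates, single preparation.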

Row | SMILES | Activity (Sus scrofa [5]) | Activity (HL-60 [1]) [%] | Activity (HL-60 [2]) [%] | Activity (HL-60 [3]) [%] | IC50 (HL-60 [4]) [nM] | Activity (Sus scrofa [6])
1 | C=C1C[C@@H]2C/C=C/C(=O)C/C(C)=C\C=C\C(=O)O[C@H]([C@H](O)NC(=O)/C=C/C=C\C)C/C(C)=C/[C@H](C1)O2 | – | 19 | 26 | 55 | 5.3 | Active
2 | C=C1C[C@@H]2C/C=C/C(=O)C/C(C)=C\C=C\C(=O)O[C@H]([C@H](O)NC(=O)/C=C\C=C\C)C/C(C)=C/[C@H](C1)O2 [ZAMPANOLIDE] | – | 18 | 28 | 54 | 3.2 | Active
3 | CC(=O)O[C@H]1C(=O)[C@@]2(C)[C@H]([C@H](OC(=O)c3ccccc3)[C@]3(O)C[C@H](OC(=O)[C@H](O)[C@@H](NC(=O)c4ccccc4)c4ccccc4)C(C)=C1C3(C)C)[C@]1(OC(C)=O)CO[C@@H]1C[C@@H]2O [PACLITAXEL] | – | 18 | 24 | 58 | – | Active
4 | C=C1C[C@@H]2C/C=C/C(=O)C/C(C)=C/C=C/C(=O)O[C@H]([C@H](O)NC(=O)/C=C\C=C\C)C/C(C)=C/[C@H](C1)O2 | – | 16 | 30 | 54 | 3.3 | Active

Further lines, with some results ahead:

Row | Activity (Sus scrofa [5]) | SMILES | Activity (HL-60 [1]) [%] | Activity (HL-60 [2]) [%] | Activity (HL-60 [3]) [%] | IC50 (HL-60 [4]) [nM] | Activity (Sus scrofa [6])
5 | inactive | C=C1C[C@@H]2CCCC(=O)C/C(C)=C\C=C\C(=O)O[C@H]([C@H](O)NC(=O)/C=C\C=C\C)C/C(C)=C/[C@H](C1)O2 | 44 | 25 | 30 | 300 | –
6 | inactive | C=C1C[C@@H]2C/C=C/C(=O)C/C(C)=C\C=C\C(=O)O[C@H](C=O)C/C(C)=C/[C@H](C1)O2 | 17 | 29 | 54 | 240 | –
